Source: ChEMBL document CHEMBL3588761, “Design, synthesis and characterization of dual inhibitors against new targets FabG4 and HtdX of Mycobacterium tuberculosis” (Eur J Med Chem, 2015)
The source made the active and inactive calls. The rule behind the calls is not given here.

Tests used:
[1] = Inhibition of Mycobacterium tuberculosis FabG4 assessed as reduction in NADH to NAD+ conversion using acetoacetyl-CoA substrate by UV-visible spectrophotometry
In short: (§1)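 50 mM HEPES pH 7.4 at 25 °C with 1 µM FabG4, 0.2 mM β-NADH, 0.5 mM acetoacetyl-CoA and 5% methanol. Started with substrate; A340 decrease read every 2 min. IC50 taken graphically from dose-response plots. Mode found by varying NADH at three inhibitor levels, using Lineweaver-Burk plots.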

[2] = Inhibition of Mycobacterium tuberculosis HtdX using crotonoyl-CoA substrate by UV-visible spectrophotometry
In short: (§2)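 50 mM HEPES pH 7.5 with 100 mM NaCl at 25 °C, containing 100 nM HtdX, 10 µM crotonoyl-CoA and 5% methanol. Started with substrate; A263 decrease read every 2 min. IC50 taken graphically from dose-response plots. Mode found by varying crotonoyl-CoA at three inhibitor levels, using Lineweaver-Burk plots.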

[3] = system: Mycobacterium tuberculosis; assay: Induction of changes in secondary structure of Mycobacterium tuberculosis FabG4 assessed as turns level at 50 uM by CD spectroscopy (reference value: 34.6%)
[4] = system: Mycobacterium tuberculosis; assay: Induction of changes in secondary structure of Mycobacterium tuberculosis FabG4 assessed as helix level at 50 uM by CD spectroscopy (reference value: 25.9%)
[5] = system: Mycobacterium tuberculosis; assay: Induction of changes in secondary structure of Mycobacterium tuberculosis FabG4 assessed as unordered level at 50 uM by CD spectroscopy (reference value: 33.5%)
[6] = system: Mycobacterium tuberculosis; assay: Competitive inhibition of Mycobacterium tuberculosis FabG4 assessed as reduction in NADH to NAD+ conversion using acetoacetyl-CoA substrate and varying NADH levels by UV-visible spectrophotometry; in short: as §1
[7] = system: Mycolicibacterium smegmatis; assay: Antimycobacterial activity against Mycobacterium smegmatis str. MC2 155 assessed as inhibition of microbial growth incubated for 24 hrs by REMA method; format: functional; conditions: str. MC2 155, 24 h
In short: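 M. smegmatis mc2155 grown in 7H9 broth with 0.2% glycerol and 0.05% Tween 80 at 37 °C, 120 rpm, to mid-log (OD595 ~0.5). Diluted to OD595 0.0005 and exposed to drug for 24 h at 37 °C. Then 0.02% resazurin added for 40 min. MIC is the lowest concentration preventing the blue-to-pink change. Two repeats, averaged.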

[8] = system: Mycolicibacterium smegmatis; assay: Inhibition of biofilm formation of Mycobacterium smegmatis str. MC2 155 at 20 ug/ml incubated at 37 degC without shaking for 4 weeks; format: functional; conditions: str. MC2 155, 672 h
In short: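 M. smegmatis mc2155 planktonic culture inoculated at 1% into Sauton's minimal medium without Tween-80. Inhibitor at 5, 10, 20, 50 and 100 µg/mL, with a no-inhibitor control. Plates sealed and held static at 37 °C for 4 weeks; biofilm formation assessed visually.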

[9] = Drug metabolism in culture media assessed as isoniazid release in presence of Mycobacterium smegmatis str. MC2 155 incubated for 24 hrs by HPLC method; format: physicochemical
In short: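 Compound incubated in culture medium with M. smegmatis for 24 h. Culture then lyophilised, redissolved and run on HPLC (100% methanol eluent, 1.2 mL/min), checking for an isoniazid peak.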

[10] = system: Mycobacterium tuberculosis; assay: Induction of changes in secondary structure of Mycobacterium tuberculosis FabG4 assessed as beta-sheet level at 50 uM by CD spectroscopy (reference value: 6%)
[11] = system: Mycobacterium tuberculosis; assay: Binding affinity to Mycobacterium tuberculosis FabG4 assessed as second binding constant at 25 degC by isothermal titration calorimetry
In short: (§3)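 FabG4 at 4.5 µM in 50 mM HEPES pH 7.4 in the cell, titrated at 25 °C with 500 µM ligand in 5% methanol-buffer (0.4 µL then 19 × 2 µL, 120 s spacing). Buffer-ligand reference titration subtracted. Two sequential binding events, per monomer of the homodimer.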

[12] = system: Mycobacterium tuberculosis; assay: Binding affinity to Mycobacterium tuberculosis FabG4 assessed as first binding constant at 25 degC by isothermal titration calorimetry; in short: as §3
[13] = system: Mycobacterium tuberculosis; assay: Binding affinity to Mycobacterium tuberculosis HtdX assessed as binding constant at 25 degC by isothermal titration calorimetry
In short: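 HtdX at 10 µM in 50 mM HEPES pH 7.5 with 100 mM NaCl in the cell, titrated at 25 °C with 500 µM ligand in 5% methanol-buffer (0.4 µL then 19 × 2 µL). Buffer-ligand reference subtracted. Isotherm fitted to a one-site model.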

[14] = system: Mycobacterium tuberculosis; assay: Induction of changes in secondary structure of Mycobacterium tuberculosis HtdX assessed as beta-sheet level at 50 uM by CD spectroscopy (reference value: 40.1%)
[15] = system: Mycobacterium tuberculosis; assay: Induction of changes in secondary structure of Mycobacterium tuberculosis HtdX assessed as unordered level at 50 uM by CD spectroscopy (reference value: 35.2%)
[16] = system: Mycobacterium tuberculosis; assay: Induction of changes in secondary structure of Mycobacterium tuberculosis HtdX assessed as turns level at 50 uM by CD spectroscopy (reference value: 12.6%)
[17] = system: Mycobacterium tuberculosis; assay: Competitive inhibition of Mycobacterium tuberculosis HtdX using varying crotonoyl-CoA substrate by UV-visible spectrophotometry; in short: as §2
[18] = system: Mycobacterium tuberculosis; assay: Induction of changes in secondary structure of Mycobacterium tuberculosis HtdX assessed as helix level at 50 uM by CD spectroscopy (reference value: 12.2%)

## O=C(O)[C@@H]1C(=O)N(c2ccccc2)[C@H]1c1ccncc1 (relative stereo)
[1]; read-out: IC50
  IC50: 64.3 µM
[2]
  IC50: Not Active

## O=C(O)[C@@H]1C(=O)N(c2ccccc2)[C@H]1c1cccs1 (relative stereo)
[1]
  IC50: Not Active
[2]
  IC50: Not Active

## O=C(O)[C@@H]1C(=O)N(c2ccccc2)[C@H]1c1ccco1 (relative stereo)
[1]
  IC50: Not Active
[2]
  IC50: Not Active

## O=C1[C@@H](CO)[C@H](c2ccncc2)N1c1ccccc1 (relative stereo)
[1]; read-out: IC50
  IC50: 666 µM
[2]
  IC50: Not Active

## O=C(NNC(=O)[C@@H]1C(=O)N(c2ccccc2)[C@H]1c1ccncc1)c1ccncc1 (relative stereo)
[1]; read-out: IC50
  IC50: 15.2 µM
[3]
  Activity: 29.8%
[4]
  Activity: 30%
[5]
  Activity: 34.4%
[6]
  inhibition: Active
[7]
  MIC: 15 µg/mL
[8]
  inhibition at 20 µg/mL: 100%
[9]
  Drug metabolism: metabolite_notdetected
[2]; read-out: IC50
  IC50: 22.3 µM
[10]
  Activity: 5.7%
[11]
  K: 1.15 ×10³ /M
[12]
  K: 2.98 ×10⁵ /M

## O=C(NNC(=O)[C@@H]1C(=O)N(c2ccccc2)[C@H]1c1cccs1)c1ccncc1 (relative stereo)
[13]
  K: 4.21 ×10⁵ /M
[1]; read-out: IC50
  IC50: 26.1 µM
[14]
  Activity: 50.6%
[15]
  Activity: 35.7%
[16]
  Activity: 2.6%
[7]
  MIC: 20 µg/mL
[2]; read-out: IC50
  IC50: 10.3 µM
[17]
  inhibition: Active
[18]
  Activity: 11.1%

## O=C(NNC(=O)[C@@H]1C(=O)N(c2ccccc2)[C@H]1c1ccco1)c1ccncc1 (relative stereo)
[1]; read-out: IC50
  IC50: 27.6 µM
[7]
  MIC: 15 µg/mL
[2]; read-out: IC50
  IC50: 17.6 µM

## O=C(NNC(=O)[C@@H]1C(=O)N(c2ccccc2)[C@H]1c1ccncc1)c1ccccc1 (relative stereo)
[1]; read-out: IC50
  IC50: 39.9 µM
[2]
  IC50: Not Active

## NNC(=O)c1ccncc1 [ISONIAZID]
[7]
  MIC: 10 µg/mL
